Activity calls are given as the source filed them. The rule behind the calls is not given here.
Columns and labels:
Saccharomyces cerevisiae [1] = experiment: Antimicrobial activity against Saccharomyces cerevisiae YCG198 harboring Saccharomyces cerevisiae Y8205 MATalpha PDR1delta::NAT PDR3 delta::URA3 assessed as growth inhibition at 100 uM after 18 hrs; assay type: functional; conditions: YCG198, 18 h, read-out: GI
How it was run: (§1)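 Stationary-phase yeast grown in synthetic complete medium, diluted to 5 × 10^5 cells/mL, then exposed 18 h at 30 °C to seven-point half-log dilutions from DMSO stocks (final 100 to 0.01 μM; one extended series topped at 300 μM). DMSO (1% or 3%) served as control. Growth was read as OD590, and residual growth = OD/OD_DMSO × 100. Mean ± standard error of two independent experiments in triplicate; IC50 from curve fit.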

Saccharomyces cerevisiae [2] = experiment: Antimicrobial activity against Saccharomyces cerevisiae YCG198 harboring Saccharomyces cerevisiae Y8205 MATalpha PDR1delta::NAT PDR3 delta::URA3 assessed as growth inhibition after 18 hrs; assay type: functional, organism-based; conditions: YCG198, 18 h; how it was run: as §1
HL-60 = experiment: Cytotoxicity against human HL60 cells assessed as growth inhibition after 2 days by MTT assay; assay type: functional, cell-based; conditions: HL-60, 48 h
Saccharomyces cerevisiae [3] = experiment: Antimicrobial activity against wild type Saccharomyces cerevisiae YCG117 harboring Saccharomyces cerevisiae Y8205 MATalpha ura3delta0::NAT assessed as growth inhibition at 0.01 to 100 uM after 18 hrs; assay type: functional, organism-based; how it was run: as §1
Saccharomyces cerevisiae [4] = experiment: Antimicrobial activity against Saccharomyces cerevisiae YCG198 harboring Saccharomyces cerevisiae Y8205 MATalpha PDR1delta::NAT PDR3 delta::URA3 assessed as growth inhibition at 0.01 to 100 uM after 18 hrs; assay type: functional, organism-based; how it was run: as §1

COc1c(O)c(C)c(C/C=C(\C)CCCCCCc2ccccc2)oc1=O [LEHUALIDE F] gave an inhibition of growth at 100 µM (Saccharomyces cerevisiae [1]) of 60%, an IC50 (Saccharomyces cerevisiae [2]) of 44 µM and an IC50 (HL-60) of 6.2 µM.

With COc1c(O)c(C)c(C/C=C(\C)CCCCCCCCc2ccccc2)oc1=O [LEHUALIDE G] the inhibition of growth at 100 µM (Saccharomyces cerevisiae [1]) was 68%, the IC50 (HL-60) was 5.4 µM and the “growth inhibition (GI)” value (Saccharomyces cerevisiae [3]) was “inactive”.

With COc1c(C)c(CCCCCCCCCCSC(C)=O)oc(=O)c1OC [LEHUALIDE H] the “growth inhibition (GI)” value (Saccharomyces cerevisiae [4]) was “inactive”, the IC50 (HL-60) was 14.6 µM and the “growth inhibition (GI)” value (Saccharomyces cerevisiae [3]) was “inactive”.

For COc1c(C)c(CCCCCCCCCCSC)oc(=O)c1OC [LEHUALIDE I], the inhibition of growth at 100 µM (Saccharomyces cerevisiae [1]) was 67%, the IC50 (HL-60) was 10.8 µM and the “growth inhibition (GI)” value (Saccharomyces cerevisiae [3]) was “inactive”.

From ChEMBL document CHEMBL1773041, “Lehualides E-K, cytotoxic metabolites from the Tongan marine sponge Plakortis sp” (J Nat Prod, 2011)
